Experimental data: ChEMBL document CHEMBL4396915, “Synthesis of new thiazolyl-pyrazolyl-1,2,3-triazole derivatives as potential antimicrobial agents” (2019)
Values after ≈ are worked out from the molar mass of the structure shown. Active and inactive are the calls of the source. The rule behind the calls is not given here.

Key:
Format in all cases: functional
[1] = test system: Staphylococcus epidermidis; assay: Antibacterial activity against Staphylococcus albus NCIM 2178 assessed as zone of inhibition at 80 ug/well incubated for 24 to 48 hrs by agar well diffusion method; details: for zone of inhibition at 80 µg/disc: read-out: IZ
How it was run: (§1)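 Strains from NCIM kept on nutrient agar slants at 4 C and grown overnight at 37 C in nutrient broth. 500 microlitres of 24-48 h culture swabbed onto nutrient agar. Compounds in DMSO loaded into 5 mm wells, with a DMSO vehicle plate and streptomycin reference. Incubated 24-48 h at 37 C. Zone of inhibition measured in mm and averaged over 4 replicates.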

Aspergillus niger [2] = assay: Antifungal activity against Aspergillus niger NCIM 504 assessed as inhibition of fungal growth incubated for 48 to 72 hrs by broth microdilution susceptibility method
How it was run: (§2)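 Tube micro-dilution in Sabouraud liquid medium. Stocks were made in DMSO and serially diluted twofold in broth to final […]. Tubes inoculated with organisms grown in potato dextrose broth and held 48-72 h at 30 C. MIC is the lowest concentration with no growth. DMSO and uninoculated-media controls were included, in triplicate.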

Rhodotorula glutinis [3] = assay: Antifungal activity against Rhodotorula glutinis NCIM 3168 assessed as inhibition of fungal growth incubated for 48 to 72 hrs by broth microdilution susceptibility method; how it was run: as §2
Candida albicans [4] = assay: Antifungal activity against Candida albicans NCIM 3100 assessed as zone of inhibition at 80 ug/well incubated for 48 to 72 hrs by agar well diffusion method; details: read-out: IZ
How it was run: (§3)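 Fungi kept on potato dextrose agar slants and grown in potato dextrose broth. 500 microlitres of 48-72 h spore suspension swabbed onto Mueller Hinton agar. Compounds in DMSO loaded into 5 mm wells, with a DMSO vehicle plate and fluconazole/ravuconazole positive-control plate. Incubated 48-72 h at 30 C. Clear zone measured in mm, mean of five replicates.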

Candida albicans [5] = assay: Antifungal activity against Candida albicans NCIM 3100 assessed as inhibition of fungal growth incubated for 48 to 72 hrs by broth microdilution susceptibility method; how it was run: as §2
Rhodotorula glutinis [6] = assay: Antifungal activity against Rhodotorula glutinis NCIM 3168 assessed as zone of inhibition at 80 ug/well incubated for 48 to 72 hrs by agar well diffusion method; details: read-out: IZ; how it was run: as §3
Aspergillus niger [7] = assay: Antifungal activity against Aspergillus niger NCIM 504 assessed as zone of inhibition at 80 ug/well incubated for 48 to 72 hrs by agar well diffusion method; details: read-out: IZ; how it was run: as §3
Escherichia coli = assay: Antibacterial activity against Escherichia coli NCIM 2574 assessed as zone of inhibition at 80 ug/well incubated for 24 to 48 hrs by agar well diffusion method; details: for zone of inhibition at 80 µg/disc: read-out: IZ; how it was run: as §1
Proteus mirabilis = assay: Antibacterial activity against Proteus mirabilis NCIM 2388 assessed as zone of inhibition at 80 ug/well incubated for 24 to 48 hrs by agar well diffusion method; how it was run: as §1

Structure (SMILES)	zone of inhibition at 80 µg/disc [1] [mm]	MIC (Aspergillus niger [2])	MIC (Rhodotorula glutinis [3])	zone of inhibition at 80 µg/disc (Candida albicans [4]) [mm]	MIC (Candida albicans [5])	zone of inhibition at 80 µg/disc (Rhodotorula glutinis [6]) [mm]	zone of inhibition at 80 µg/disc (Aspergillus niger [7]) [mm]	zone of inhibition at 80 µg/disc (Escherichia coli) [mm]	inhibition zone (IZ) (Proteus mirabilis)	inhibition zone (IZ) [1]	inhibition zone (IZ) (Escherichia coli)
Cc1nc(-c2ccccc2)sc1-c1nn(-c2ccccc2)cc1-c1cn(Cc2ccc(Br)cc2)nn1	13	62.5 µg/mL (≈ 113 µM)	62.5 µg/mL (≈ 113 µM)	16.4	125 µg/mL (≈ 226 µM)	17.5	14	12	inactive		
Cc1ccc(Cn2cc(-c3cn(-c4ccccc4)nc3-c3sc(-c4ccccc4)nc3C)nn2)cc1		31.2 µg/mL (≈ 64 µM)	inactive	11.8	inactive	19.5	14	10	inactive	inactive	
Cc1nc(-c2ccc(F)cc2)sc1-c1nn(-c2ccccc2)cc1-c1cn(Cc2ccc(Cl)cc2)nn1	11.8	31.2 µg/mL (≈ 59.3 µM)	125 µg/mL (≈ 237 µM)	10.4	inactive	14.5	13.5		inactive		inactive
OC(Cn1cncn1)(Cn1cncn1)c1ccc(F)cc1F [FLUCONAZOLE]		7.81 µg/mL (≈ 25.5 µM)	7.81 µg/mL (≈ 25.5 µM)	20.2	7.81 µg/mL (≈ 25.5 µM)	25.3	18.4		inactive	inactive	inactive
Cc1nc(-c2ccc(F)cc2)sc1-c1nn(-c2ccccc2)cc1-c1cn(Cc2ccc(Br)cc2)nn1	11.4	125 µg/mL (≈ 219 µM)	62.5 µg/mL (≈ 109 µM)	14.4	125 µg/mL (≈ 219 µM)	16.5	16.8		inactive		inactive
Cc1nc(-c2ccccc2)sc1-c1nn(-c2ccccc2)cc1-c1cn(Cc2ccccc2)nn1		inactive	inactive		inactive				inactive		
Cc1nc(-c2ccc(Cl)cc2)sc1-c1nn(-c2ccccc2)cc1-c1cn(Cc2ccc(Br)cc2)nn1	11.8	62.5 µg/mL (≈ 106 µM)	62.5 µg/mL (≈ 106 µM)	17.6	250 µg/mL (≈ 425 µM)	18.8	12	11	inactive		
C[C@@H](c1nc(-c2ccc(C#N)cc2)cs1)[C@](O)(Cn1cncn1)c1ccc(F)cc1F [RAVUCONAZOLE]		31.2 µg/mL (≈ 71.4 µM)	15.6 µg/mL (≈ 35.7 µM)	28.6	7.81 µg/mL (≈ 17.9 µM)	20.1	20.2		inactive	inactive	inactive
Cc1nc(-c2ccc(Br)cc2)sc1-c1nn(-c2ccccc2)cc1-c1cn(Cc2ccccc2)nn1	14.6	62.5 µg/mL (≈ 113 µM)	62.5 µg/mL (≈ 113 µM)	14.6	125 µg/mL (≈ 226 µM)	16.2	13.4	11.5	inactive		
Cc1nc(-c2ccc(Cl)cc2)sc1-c1nn(-c2ccccc2)cc1-c1cn(Cc2ccc(Cl)cc2)nn1	11.5	125 µg/mL (≈ 230 µM)	62.5 µg/mL (≈ 115 µM)	11.3	inactive	14	12.3	9.8	inactive		
Cc1nc(-c2ccc(Cl)cc2)sc1-c1nn(-c2ccccc2)cc1-c1cn(Cc2ccccc2)nn1	11	31.2 µg/mL (≈ 61.4 µM)	125 µg/mL (≈ 246 µM)	15.2	500 µg/mL (≈ 982 µM)	15.2	12.3	12.8	inactive		
